HSP90 refold inh: HSP90 refolding inhibition in rabbit reticulocyte lysate | luciferase refolding luminescence, 3 h | inhibition, % at 5.6 µM | 290,000 compounds, 0.91% hits | AID 1789;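 active = inhibition above the screen-wide mean plus 3 SD, computed separately per campaign, cut at about 16% in these data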;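 note: 0% = DMSO wells and 100% = 60 µM geldanamycin wells; inhibitors lower the luminescence because luciferase stays unfolded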
HSF1 activator: increases HSF-1 driven luciferase reporter signal; NIH3T3-HGL HSF-1 luciferase reporter, MG132, 8 h; 100% = twice DMSO control signal; activation, % at 9 µM; AID 504408; 300,000 compounds, 1.7% hits;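 active = mean replicate activation of at least 50% with a set share of replicates each reaching 50%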;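 note: 0% = median of the neutral control wells and 100% = twice that signal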
HSF1 inh: HSF1 inhibition; NIH3T3-HGL HSE-luciferase, MG132-induced, luminescence 8 h; stronger effect = lower value; activity change, negative = inhibition, % at 7.5 µM (by protocol); 300,000 compounds, 0.77% hits; AID 2098;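 active = more than half of replicate wells show activity change below -50%, luminescence cut by over half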;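 note: luciferase reports HSF-1 transcriptional activity via heat shock element; 0% = median of DMSO wells and -100% = zero luminescence signal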
Hep lipid drop: modulators of hepatic lipid droplet formation; AML12 mouse hepatocytes, oleate lipid droplets, BODIPY imaging; 240,000 compounds, 0.4% hits; AID 1656; inhibition, % at 6.5 µM;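 active = lipid droplet intensity inhibited by at least 50%, with more than 500 cells counted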
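Assay system: AML12 hepatocytes (mouse); Probe or stimulus: oleic acid at 100 µM to induce lipid droplet formation; Dosing: compound at 6.5 µM only; Schedule: compound with oleate, overnight; Detection: fluorescence imaging, 20x objective, two fields per well; Measure: % inhibition of lipid droplet signal.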
NS3 helicase inh: HCV NS3 helicase inhibition; NS3 helicase DNA unwinding, Cy5 molecular beacon fluorescence; inhibition, % at 10.9 µM; 290,000 compounds, 0.56% hits; AID 1800;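 active = inhibition above the mean of all tested compounds plus 3 SD, set per campaign, cut at about 35% in these data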;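 note: 0% = DMSO wells and 100% = thioflavine S control wells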
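Assay system: hepatitis C virus NS3 helicase domain fragment enzyme. Also added: annealed dual-labelled DNA beacon duplex, ATP-started. Timing: 1 h reaction at 25 °C, ATP-initiated. Technique: Cy5 fluorescence at 0 and 60 min, beacon hairpin quenching. Evaluation: % inhibition of unwinding. Replication: one well per compound.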
Starred values were filed as active, the others as inactive. Sampled rows, rich in hits. Any-hit rate of the full collection: about 3.8%.

For O=C(CSc1c2c(nc3ccc(Cl)cc13)CCCC2)NCCCN1CCOCC1 the results were HSP90 refold inh -2, HSF1 activator 68*, HSF1 inh 41, Hep lipid drop -29 and NS3 helicase inh -7.
For CCOC(=O)CCS(=O)(=O)c1nc(-c2ccccc2)cc(C(F)(F)F)n1 the results were HSP90 refold inh 5, HSF1 activator 12, HSF1 inh inconclusive, Hep lipid drop -1 and NS3 helicase inh 10.
For CCCCNC(=O)c1ccc(CS(=O)(=O)c2ccc(OC)cc2)o1 the results were HSP90 refold inh -4, HSF1 activator 1, HSF1 inh -1 and NS3 helicase inh -2.
For c1ccc(-c2csc(Nc3ccccn3)n2)cc1 the results were HSP90 refold inh 13, HSF1 activator 82*, HSF1 inh 49, Hep lipid drop 0 and NS3 helicase inh -8.
`Cc1ccc(S(=O)(=O)CC(CN2CCCCC2)N2CCCCC2)cc1` (stereo not drawn) gave HSP90 refold inh 1, HSF1 activator 20, HSF1 inh 12, Hep lipid drop 3 and NS3 helicase inh 5.
Screening Cc1nc2scc(-c3ccc(Cl)cc3)c2c(=O)n1N returned HSP90 refold inh 1, HSF1 activator 94*, HSF1 inh 68, Hep lipid drop -4 and NS3 helicase inh -3.
`COc1ccc(C(=O)OCCN=C2NS(=O)(=O)c3ccccc32)cc1OC` gave HSP90 refold inh -3, HSF1 activator 52*, HSF1 inh 25 and NS3 helicase inh -5.
`CCCOCCc1nnc(N)s1` gave HSP90 refold inh 4, HSF1 activator 5, HSF1 inh -3, Hep lipid drop -2 and NS3 helicase inh -5.
For Cc1cccc(N2CCN(Cc3nc(-c4cccc(Cl)c4)oc3C)CC2)n1 the results were HSP90 refold inh 2, HSF1 activator 22, HSF1 inh -4, Hep lipid drop -21 and NS3 helicase inh -8.
Screening C(=C/c1ccnc2nc(SC/C=C/c3ccccc3)nn12)/c1ccccc1 returned HSP90 refold inh 4, HSF1 activator 101*, HSF1 inh 61 and NS3 helicase inh -4.
`CC(C)(C)c1ccc(OCC(=O)NN2Cc3ccccc3C2=N)cc1` gave HSP90 refold inh 1, HSF1 activator 92*, HSF1 inh 38, Hep lipid drop 0 and NS3 helicase inh -14.
Screening O=S(=O)(Nc1cccc(-n2cnnn2)c1)c1cc(Cl)ccc1Cl returned HSP90 refold inh 2, HSF1 activator -91, HSF1 inh -88*, Hep lipid drop 6 and NS3 helicase inh 7.
Screening N#Cc1ccc(-c2ccc(OCC(=O)NCC(=O)Nc3ccc(F)c(F)c3F)cc2)cc1 returned HSP90 refold inh -3, HSF1 activator -9, HSF1 inh -9, Hep lipid drop 6 and NS3 helicase inh 5.
For COc1ccc(Cl)cc1Nc1nc(N)c2ccccc2n1 the results were HSP90 refold inh -4, HSF1 activator 19, HSF1 inh 18, Hep lipid drop -3 and NS3 helicase inh -21.
For NCCCCCc1nnc(SCC(=O)c2ccc(Cl)cc2)o1 the results were HSP90 refold inh 1, HSF1 activator 58*, HSF1 inh 30 and NS3 helicase inh -93.
For O=C(NCC(c1ccco1)N1CCOCC1)c1ccc(F)c(F)c1 (stereo not drawn) the results were HSF1 activator 10 and HSF1 inh 2.
Screening COc1ccc(C(=O)NNC(=O)c2ccccn2)cc1 returned HSP90 refold inh 75*, HSF1 activator -76, HSF1 inh -68*, Hep lipid drop -3 and NS3 helicase inh 10.
For Oc1ccccc1C(Nc1nccs1)c1ccc2cccnc2c1O (stereo not drawn) the results were HSP90 refold inh 4, HSF1 activator -64, HSF1 inh -57*, Hep lipid drop 4 and NS3 helicase inh 7.
O=C(Oc1cccc([N+](=O)[O-])c1)c1cc(-c2ccccc2)nc2ccccc12 was read as HSP90 refold inh 0, HSF1 activator 75*, HSF1 inh 56 and NS3 helicase inh 14.
For CCOC(=O)c1ccc(OS(=O)(=O)c2ccccc2)c(OC)c1 the results were HSP90 refold inh -3, HSF1 activator 63*, HSF1 inh 25, Hep lipid drop -7 and NS3 helicase inh -11.
For Cn1c(/C=C/c2ccccc2)nc2ccccc21 the results were HSP90 refold inh 14, HSF1 activator -5, HSF1 inh -21, Hep lipid drop -6 and NS3 helicase inh -2.
Cc1cc(NC(=O)c2ccccc2F)cc(C)c1OCC(=O)N1CCOCC1 was read as HSP90 refold inh -3, HSF1 activator 0, HSF1 inh 1, Hep lipid drop 1 and NS3 helicase inh 1.
For CC(=O)c1cccc(NC(=O)Cn2cnc(S(=O)(=O)N3CCCC3)c2)c1 the results were HSP90 refold inh -5, HSF1 activator 9, HSF1 inh 6, Hep lipid drop 7 and NS3 helicase inh 1.
`C/C(=N\O)c1ccc2c3c([nH]c2c1)CCCC3` gave HSP90 refold inh -2, HSF1 activator 93*, HSF1 inh 61, Hep lipid drop -3 and NS3 helicase inh -3.
`Nc1ccc2nc(-c3ccccn3)[nH]c2c1` gave HSP90 refold inh 1, HSF1 activator -55, HSF1 inh -57*, Hep lipid drop -2 and NS3 helicase inh -6.
`COC(=O)c1ccc(COc2ccc(F)cc2)o1` gave HSP90 refold inh 4, HSF1 activator 5, HSF1 inh 6, Hep lipid drop 61* and NS3 helicase inh 0.
Nc1cc(Cl)ccc1Nc1ccncc1 was read as HSP90 refold inh 1, HSF1 activator 0, HSF1 inh 3, Hep lipid drop 26 and NS3 helicase inh -4.
For CC(C)(C)NC(=O)COC(=O)c1ccccc1OCC(=O)Nc1ccc(Br)cc1 the results were HSP90 refold inh 2, HSF1 activator 69*, HSF1 inh 40, Hep lipid drop -4 and NS3 helicase inh 3.
For S=c1[nH]cc(-c2ccccc2)n1-c1ccccc1Cl the results were HSP90 refold inh 0, HSF1 activator 57*, HSF1 inh 15, Hep lipid drop -1 and NS3 helicase inh -3.
O=C(/C=C/c1ccccc1)NC(=S)Nc1ccccc1O was read as HSP90 refold inh 2, HSF1 activator 59*, HSF1 inh 32, Hep lipid drop -11 and NS3 helicase inh 18.
`O=C(N/C(=C/C=C/c1ccccc1)C(=O)N1CCOCC1)c1ccccc1Br` gave HSP90 refold inh -2, HSF1 activator -13, HSF1 inh -15, Hep lipid drop 5 and NS3 helicase inh -15.
Screening O=C(Nc1ccc(Cl)cn1)c1ccc2c(Cl)c3c(nc2c1)CCC3 returned HSP90 refold inh -3, HSF1 activator -62, HSF1 inh inconclusive, Hep lipid drop -19 and NS3 helicase inh 0.
CC(C)C1N=C(c2ccc3c(c2)OCO3)CC(c2ccccc2O)N1 (stereo not drawn) was read as HSP90 refold inh 0, HSF1 activator 75*, HSF1 inh 71, Hep lipid drop 1 and NS3 helicase inh -1.
